From ChEMBL document CHEMBL1240461, “Regioselective synthesis and molecular modeling study of vasorelaxant active 7,9-dioxa-1,2-diaza-spiro[4.5]dec-2-ene-6,10-diones” (Eur J Med Chem, 2010)
pIC50: −log10 of the molar value.

system: Aorta; assay: Vasorelaxant activity in Wistar rat thoracic aortic ring assessed as inhibition of norepinephrine hydrochloride-induced contraction; type: functional, tissue-based
How it was run: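 Isolated thoracic aortic rings from male Wistar rats, stabilised at 2 g resting tension for 2 h. Controls used DMSO alone at matching concentrations. IC50 is the concentration giving 50% reduction of maximal norepinephrine contracture, from a best-fit line.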

Compound | pIC50
CC1(C)OC(=O)C2(C(=O)O1)C(c1ccc(F)cc1)C(c1ccccc1)=NN2c1cccc(Cl)c1 (stereo unspecified) | 3.19
CC1(C)OC(=O)C2(C(=O)O1)C(c1ccc(F)cc1)C(c1ccccc1)=NN2c1ccccc1 (stereo unspecified) | 2.83
CC1(C)OC(=O)C2(C(=O)O1)C(c1cccs1)C(c1ccccc1)=NN2c1ccccc1 (stereo unspecified) | 3.23
COc1ccc(C2C(c3ccccc3)=NN(c3cccc(Cl)c3)C23C(=O)OC(C)(C)OC3=O)cc1 (stereo unspecified) | 3.49
CC1(C)OC(=O)C2(C(=O)O1)C(c1ccc(Cl)cc1)C(c1ccccc1)=NN2c1cccc(Cl)c1 (stereo unspecified) | 3.35
Cc1ccc(C2C(c3ccccc3)=NN(c3ccccc3)C23C(=O)OC(C)(C)OC3=O)o1 (stereo unspecified) | 3.14

The remaining lines, values ahead:

pIC50 | Compound
3.37 | CN(C)c1ccc(C2C(c3ccccc3)=NN(c3cccc(Cl)c3)C23C(=O)OC(C)(C)OC3=O)cc1 (stereo unspecified)
3.23 | CC1(C)OC(=O)C2(C(=O)O1)C(c1ccc(Cl)cc1)C(c1ccccc1)=NN2c1ccccc1 (stereo unspecified)
3.14 | Cc1ccc(C2C(c3ccccc3)=NN(c3cccc(Cl)c3)C23C(=O)OC(C)(C)OC3=O)o1 (stereo unspecified)
3.49 | CC1(C)OC(=O)C2(C(=O)O1)C(c1cccs1)C(c1ccccc1)=NN2c1cccc(Cl)c1 (stereo unspecified)
3.30 | COc1ccc(C2C(c3ccccc3)=NN(c3ccccc3)C23C(=O)OC(C)(C)OC3=O)cc1 (stereo unspecified)
